Calls of active or inactive are those of the source. The calls are words filed in the database; no cut-off is given here.
What was measured:
[1] = target: T1, Neutrophil elastase (Homo sapiens) (UniProt P08246); assay: Ratio of Kinact to KI for human neutrophil elastase
T1 sequence (whole entry): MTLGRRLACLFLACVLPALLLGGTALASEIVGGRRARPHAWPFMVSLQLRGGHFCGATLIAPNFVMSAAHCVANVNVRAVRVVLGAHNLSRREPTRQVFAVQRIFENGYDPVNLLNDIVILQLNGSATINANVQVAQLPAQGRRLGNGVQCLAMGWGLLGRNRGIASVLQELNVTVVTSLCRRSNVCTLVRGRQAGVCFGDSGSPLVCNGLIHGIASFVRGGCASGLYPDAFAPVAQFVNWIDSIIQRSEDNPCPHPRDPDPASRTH
Method in brief: (§1)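 Human neutrophil elastase, progress curve method: 10 nM enzyme added to inhibitor plus 105 µM MeOSuc-Ala-Ala-Pro-Val p-nitroanilide in 0.1 M HEPES/0.5 M NaCl, pH 7.25, 2.5% DMSO. Absorbance followed at 410 nm for 10 min and fitted to the progress curve equation. Apparent second-order constants kinact/KI determined in duplicate.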

[2] = target: T2, Myeloblastin (Homo sapiens) (UniProt P24158); assay: Ratio of Kinact to KI for human PR3
T2 sequence (whole entry): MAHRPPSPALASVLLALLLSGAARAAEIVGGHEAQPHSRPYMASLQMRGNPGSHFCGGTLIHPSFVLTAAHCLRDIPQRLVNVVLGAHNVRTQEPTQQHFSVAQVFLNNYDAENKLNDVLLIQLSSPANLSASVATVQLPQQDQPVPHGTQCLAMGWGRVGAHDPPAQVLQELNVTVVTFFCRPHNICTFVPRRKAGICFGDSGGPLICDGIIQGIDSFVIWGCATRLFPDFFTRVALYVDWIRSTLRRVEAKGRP
Method in brief: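 Human proteinase 3 (34.5 nM final) with inhibitor (8.6 µM final) and Boc-Ala-Ala-NVa-SBzl plus 5,5′-dithio-bis(2-nitrobenzoic acid) in 0.1 M HEPES/0.5 M NaCl, pH 7.25. Absorbance change monitored at 410 nm for 2 min; inhibitor:enzyme ratio 250.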

[3] = target: T3, Cathepsin G (Homo sapiens) (UniProt P08311); assay: Ratio of Kinact to KI for human cathepsin G
T3 sequence (whole entry): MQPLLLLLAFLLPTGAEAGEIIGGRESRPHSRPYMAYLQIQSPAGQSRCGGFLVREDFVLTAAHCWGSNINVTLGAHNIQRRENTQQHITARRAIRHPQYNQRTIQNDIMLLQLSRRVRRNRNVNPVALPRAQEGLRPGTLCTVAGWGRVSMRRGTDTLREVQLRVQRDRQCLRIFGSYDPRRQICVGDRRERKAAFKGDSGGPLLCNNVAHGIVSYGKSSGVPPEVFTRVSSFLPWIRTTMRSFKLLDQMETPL
Method in brief: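 Neutrophil cathepsin G incubated with inhibitor at an [I]/[E] ratio of 250 for 30 min. Substrate N-succinyl-Ala-Ala-Pro-Phe p-nitroanilide (85 mM stock in DMSO) then added, and absorbance monitored at 410 nm for 10 min.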

Bos taurus [4] = organism: Bos taurus; assay: Inhibition of bovine trypsin; settings: TDE = time-dependent effect
Method in brief: (§2)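 Incubation method: bovine trypsin (5 µM final) incubated with excess inhibitor (0.125 mM final) in 0.025 M phosphate/0.1 M NaCl, pH 7.51, 1% DMSO, in a constant temperature bath. Aliquots taken over time, residual activity read with N-p-tosyl-Gly-Pro-Lys p-nitroanilide at 410 nm for 60 s. kobs from ln(v/v0) versus time, mean of two determinations, reported as kobs/[I].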

Bos taurus [5] = organism: Bos taurus; assay: Ratio of Kobs to [I] for bovine trypsin; method in brief: as §2
[6] = target: T1, Neutrophil elastase (Homo sapiens); assay: Inhibition of human neutrophil elastase; settings: TDE = time-dependent effect; method in brief: as §1

| Ratio [1] [M⁻¹ s⁻¹] | Activity [2] | Activity [3] | Activity (Bos taurus [4]) | Ratio (Bos taurus [5]) | Activity [6] | Structure (SMILES) |
| --- | --- | --- | --- | --- | --- | --- |
| 16900 | inactive | inactive | tde | 60 | tde | CCCC1C(=O)N(CS(=O)(=O)N[C@@H](COCc2ccccc2)C(=O)OC)S(=O)(=O)N1C (some centres undefined) |
| 41800 | inactive | inactive | tde | 50 | tde | CCCC1C(=O)N(CS(=O)(=O)N[C@@H](Cc2ccccc2)C(=O)OC)S(=O)(=O)N1C (some centres undefined) |
| 1050 | inactive | inactive | tde |  | tde | CCCC1C(=O)N(CS(=O)(=O)N[C@@H](C)C(=O)OC)S(=O)(=O)N1C (some centres undefined) |
| 1100 | inactive | inactive | tde | 12 | tde | CCCC1C(=O)N(CS(=O)(=O)N[C@@H](CO)C(=O)OC)S(=O)(=O)N1C (some centres undefined) |
| 6900 | inactive | inactive | tde |  | tde | CCCC1C(=O)N(CS(=O)(=O)N[C@@H](CCCCNC(=O)OCc2ccccc2)C(=O)OC)S(=O)(=O)N1C (some centres undefined) |
| 12900 | inactive | inactive | tde |  | tde | CCCC1C(=O)N(CS(=O)(=O)N[C@@H](CCCCN)C(=O)OC)S(=O)(=O)N1C (some centres undefined) |
| 34600 | inactive | inactive | tde | 19 | tde | CCCC1C(=O)N(CS(=O)(=O)N[C@@H](CCC)C(=O)OC)S(=O)(=O)N1C (some centres undefined) |
| 9760 | inactive | inactive | tde |  | tde | CCCC1C(=O)N(CS(=O)(=O)N[C@H](Cc2ccccc2)C(=O)OC)S(=O)(=O)N1C (some centres undefined) |

Reference: ChEMBL document CHEMBL1143175, “Inactivation of human neutrophil elastase by 1,2,5-thiadiazolidin-3-one 1,1 dioxide-based sulfonamides” (Bioorg Med Chem, 2008)
